Data set [1] is filed under the species Gallus gallus. In words: The compound was tested for anti-coccidial activity in chicken against Eimeria necatrix (Aquet) measured at dose 7.5 (ppm in diet). Format: functional.
The species entered for data set [2] is Gallus gallus. In words: The compound was tested for anti-coccidial activity in chicken against Eimeria praecox (DP-785) measured at dose 15 (ppm in diet). The data set is classed as functional.
Data set [3] is filed under the species Gallus gallus. In words: The compound was tested for anti-coccidial activity in chicken against Eimeria praecox (DP-785) measured at dose 30 (ppm in diet). Format: functional.
The species named for data set [4] is Gallus gallus. The experiment in a line: The compound was tested for anti-coccidial activity in chicken against Eimeria praecox (DP-785) measured at dose 45 (ppm in diet). Format: functional.
The next data set has as its system Eimeria acervulina. The experiment in a line: Anticoccidial activity in chicken against Eimeria acervulina. The data set is classed as functional. Further details: Reduction: concentration or dose not given beside the values. The essentials: (§1)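 3-Day-old chicks infected separately with E. tenella or E. acervulina; test compound given mixed in the feed at the stated rates. Activity was scored as percent suppression of oocyst production versus infected, unmedicated controls. Toxicity was judged from average weight gain relative to uninfected controls.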

The species entered for data set [5] is Gallus gallus. The experiment in a line: The compound was tested for anti-coccidial activity in chicken against Eimeria acervulina (DP-761) measured at dose 60 (ppm in diet). Format: functional.
The species named for data set [6] is Gallus gallus. The experiment in a line: The compound was tested for anti-coccidial activity in chicken against Eimeria acervulina (DP-761) measured at dose 7.5 (ppm in diet). The data set is classed as functional.
The species named for data set [7] is Gallus gallus. In words: The compound was tested for anti-coccidial activity in chicken against Eimeria brunetti (FS-103) measured at dose 15 (ppm in diet). Format: functional.
The species entered for data set [8] is Gallus gallus. The experiment in a line: The compound was tested for anti-coccidial activity in chicken against Eimeria brunetti (FS-103) measured at dose 30 (ppm in diet). Format: functional.
Data set [9] is filed under the species Gallus gallus. The experiment in a line: The compound was tested for anti-coccidial activity in chicken against Eimeria brunetti (FS-103) measured at dose 45 (ppm in diet). The data set is classed as functional.
For data set [10], the species on record is Gallus gallus. The experiment in a line: The compound was tested for anti-coccidial activity in chicken against Eimeria brunetti (FS-103) measured at dose 60 (ppm in diet). The data set is classed as functional.
Data set [11] is filed under the species Gallus gallus. In words: The compound was tested for anti-coccidial activity in chicken against Eimeria brunetti (FS-103) measured at dose 7.5 (ppm in diet). The data set is classed as functional.
Data set [12] is filed under the species Gallus gallus. In words: The compound was tested for anti-coccidial activity in chicken against Eimeria maxima (DP-776) measured at dose 30 (ppm in diet). The data set is classed as functional.
For data set [13], the species on record is Gallus gallus. The experiment in a line: The compound was tested for anti-coccidial activity in chicken against Eimeria maxima (DP-776) measured at dose 45 (ppm in diet). Format: functional.
For data set [14], the species on record is Gallus gallus. In words: The compound was tested for anti-coccidial activity in chicken against Eimeria maxima (DP-776) measured at dose 60 (ppm in diet). Format: functional.
The species entered for data set [15] is Gallus gallus. In words: The compound was tested for anti-coccidial activity in chicken against Eimeria maxima (DP-776) measured at dose 7.5 (ppm in diet). Format: functional.
The species entered for data set [16] is Gallus gallus. In words: The compound was tested for anti-coccidial activity in chicken against Eimeria praecox (DP-785) measured at dose 60 (ppm in diet). Format: functional.
Data set [17] is filed under the species Gallus gallus. The experiment in a line: The compound was tested for anti-coccidial activity in chicken against Eimeria praecox (DP-785) measured at dose 7.5 (ppm in diet). Format: functional.
Another data set has as its system Eimeria tenella. In words: Anticoccidial activity in chicken against E. tenella. Format: functional. Further details: Reduction: concentration or dose not given beside the values. The method in brief:
as §1

For data set [18], the species on record is Gallus gallus. In words: The compound was tested for anti-coccidial activity in chicken against Eimeria tenella (DP-761) measured at dose 15 (ppm in diet). Format: functional. The essentials: (§2)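 Test article mixed into the feed at the stated rates and given to 3-day-old chicks infected with […]. Each Eimeria species was inoculated separately. Activity was scored as percent suppression of oocyst output relative to infected, unmedicated controls. Toxicity was judged from average weight gain relative to uninfected controls.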

For data set [19], the species on record is Gallus gallus. The experiment in a line: The compound was tested for anti-coccidial activity in chicken against Eimeria acervulina (DP-761) measured at dose 15 (ppm in diet). The data set is classed as functional.
The species named for data set [20] is Gallus gallus. The experiment in a line: The compound was tested for anti-coccidial activity in chicken against Eimeria acervulina (DP-761) measured at dose 30 (ppm in diet). Format: functional.
The species named for data set [21] is Gallus gallus. In words: The compound was tested for anti-coccidial activity in chicken against Eimeria acervulina (DP-761) measured at dose 45 (ppm in diet). The data set is classed as functional.
Data set [22] is filed under the species Gallus gallus. In words: The compound was tested for anti-coccidial activity in chicken against Eimeria necatrix (Aquet) measured at dose 15 (ppm in diet). The data set is classed as functional.
For data set [23], the species on record is Gallus gallus. In words: The compound was tested for anti-coccidial activity in chicken against Eimeria necatrix (Aquet) measured at dose 30 (ppm in diet). The data set is classed as functional.
The species named for data set [24] is Gallus gallus. In words: The compound was tested for anti-coccidial activity in chicken against Eimeria necatrix (Aquet) measured at dose 45 (ppm in diet). Format: functional.
For data set [25], the species on record is Gallus gallus. In words: The compound was tested for anti-coccidial activity in chicken against Eimeria tenella (DP-761) measured at dose 30 (ppm in diet). Format: functional. The method in brief:
as §2

The species entered for data set [26] is Gallus gallus. The experiment in a line: The compound was tested for anti-coccidial activity in chicken against Eimeria tenella (DP-761) measured at dose 45 (ppm in diet). The data set is classed as functional. The essentials:
as §2

The species entered for data set [27] is Gallus gallus. The experiment in a line: The compound was tested for anti-coccidial activity in chicken against Eimeria tenella (DP-761) measured at dose 60 (ppm in diet). The data set is classed as functional. The essentials: as §2
Data set [28] is filed under the species Gallus gallus. The experiment in a line: The compound was tested for anti-coccidial activity in chicken against Eimeria tenella (DP-761) measured at dose 7.5 (ppm in diet). Format: functional. The method in brief:
as §2

The species entered for data set [29] is Gallus gallus. The experiment in a line: The compound was tested for anti-coccidial activity in chicken against Eimeria necatrix (Aquet) measured at dose 60 (ppm in diet). The data set is classed as functional.
The species named for data set [30] is Gallus gallus. In words: The compound was tested for anti-coccidial activity in chicken against Eimeria maxima (DP-776) measured at dose 15 (ppm in diet). Format: functional.
Data set [31] is filed under the species Gallus gallus. In words: The compound was tested for anti-coccidial activity in chicken against Eimeria tenella. The data set is classed as organism-based. Conditions: in vivo. The essentials:
as §2

The species named for data set [32] is Gallus gallus. In words: The compound was tested for anti-coccidial activity in chicken against Eimeria acervulina. Format: organism-based. Conditions: in vivo. The essentials:
as §1

For data set [33], the species on record is Gallus gallus. In words: The compound was tested for anti-coccidial activity in chicken against Eimeria praecox (DP-785) measured at dose 121 (ppm in diet). The data set is classed as functional.
The species entered for data set [34] is Gallus gallus. The experiment in a line: The compound was tested for anti-coccidial activity in chicken against Eimeria acervulina (DP-761) measured at dose 121 (ppm in diet). Format: functional.
The species named for data set [35] is Gallus gallus. In words: The compound was tested for anti-coccidial activity in chicken against Eimeria brunetti (FS-103) measured at dose 121 (ppm in diet). The data set is classed as functional.
The species entered for data set [36] is Gallus gallus. In words: The compound was tested for anti-coccidial activity in chicken against Eimeria hagani (DP-786) measured at dose 121 (ppm in diet). The data set is classed as functional.
The species entered for data set [37] is Gallus gallus. The experiment in a line: The compound was tested for anti-coccidial activity in chicken against Eimeria maxima (DP-776) measured at dose 121 (ppm in diet). Format: functional.
Data set [38] is filed under the species Gallus gallus. In words: The compound was tested for anti-coccidial activity in chicken against Eimeria mitis (LS-84) measured at dose 121 (ppm in diet). The data set is classed as functional.
For data set [39], the species on record is Gallus gallus. In words: The compound was tested for anti-coccidial activity in chicken against Eimeria tenella (DP-761) measured at dose 121 (ppm in diet). Format: functional. The essentials: as §2

As to `NC(=O)c1nnn(Cc2cc(Cl)c(C(=O)c3ccc(Cl)cc3)c(Cl)c2)c1N` [CARBOXYAMIDOTRIAZOLE], the Reduction in the data set listed under Gallus gallus [1] came to 12%; in the data set filed under Gallus gallus [2] it was 98%; in the data set listed under Gallus gallus [3], 100%; in the data set filed under Gallus gallus [4], 100%; with Eimeria acervulina it was 90%; in the data set filed under Gallus gallus [5] it was 99.9%. Moreover, the Reduction in the data set listed under Gallus gallus [6] was 21%; in the data set filed under Gallus gallus [7], 95%; in the data set listed under Gallus gallus [8], 100%; in the data set filed under Gallus gallus [9], 100%; in the data set filed under Gallus gallus [10], 100%; in the data set listed under Gallus gallus [11] it was 58%. Moreover, the Reduction in the data set listed under Gallus gallus [12] is reported as 99.9%; in the data set filed under Gallus gallus [13], 99.9%; in the data set listed under Gallus gallus [14], 99.9%; in the data set listed under Gallus gallus [15], 99.9%; in the data set listed under Gallus gallus [16], 100%; in the data set filed under Gallus gallus [17] it was 72%. Further, the Reduction in the data set on Eimeria tenella is 80%; in the data set filed under Gallus gallus [18] it was 83%; in the data set listed under Gallus gallus [19] it was 98%; in the data set listed under Gallus gallus [20], 99.9%; in the data set filed under Gallus gallus [21], 99.9%; in the data set listed under Gallus gallus [22], 88%. In addition, the Reduction in the data set listed under Gallus gallus [23] was 100%; in the data set filed under Gallus gallus [24], 100%; in the data set filed under Gallus gallus [25], 98%; in the data set listed under Gallus gallus [26] it was 99.9%; in the data set listed under Gallus gallus [27], 99.9%; in the data set filed under Gallus gallus [28], 60%. Also, the Reduction came out at 100% in the data set listed under Gallus gallus [29] and 99.9% in the data set listed under Gallus gallus [30].
In the case of `NC(=O)c1c(N)nnn1Cc1cc(Cl)c(C(=O)c2ccc(Cl)cc2)c(Cl)c1`, the minimum effective dose in the data set filed under Gallus gallus [31] and in the data set filed under Gallus gallus [32] was over 500 ppm in each case.
On to `CC[C@@]1([C@@H]2O[C@@H]([C@H]3O[C@@](O)(CO)[C@H](C)C[C@@H]3C)C[C@@H]2C)CC[C@H]([C@]2(C)CC[C@]3(C[C@H](O)[C@@H](C)[C@@H]([C@@H](C)[C@@H](OC)[C@H](C)C(=O)O)O3)O2)O1` [MONENSIN], for which the Reduction in the data set listed under Gallus gallus [33] amounted to 19%; in the data set with Eimeria acervulina, 80%; in the data set filed under Gallus gallus [34] it was 4%; in the data set filed under Gallus gallus [35] it was 100%; in the data set listed under Gallus gallus [36] it was 19%; in the data set listed under Gallus gallus [37], 73%. The Reduction in the data set filed under Gallus gallus [38] was determined as 72%; in the data set on Eimeria tenella it was 80%; in the data set listed under Gallus gallus [39], 100%.

The record behind these values is ChEMBL document CHEMBL1125210, “Benzylated 1,2,3-triazoles as anticoccidiostats” (J Med Chem, 1991).
